Screening results: PubChem BioAssay, Sanford-Burnham Center for Chemical Genomics
FLuc act counter = FLuc activators, initial screening, artefact control for FLuc-dependent activation tests, biochemical, ATPlite luminescence; 200,000 tested, under 10 active; activation factor at 10 µM; AID 1027, 2008; ATPlite luciferase biochemical, 10 min; 0 = ATP-free wells, 1 = DMSO control;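 active = luciferase activation factor, scaled between plate controls, of at least 2 with compound at 10 µM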
Target sequence (P08659 whole entry, looked up): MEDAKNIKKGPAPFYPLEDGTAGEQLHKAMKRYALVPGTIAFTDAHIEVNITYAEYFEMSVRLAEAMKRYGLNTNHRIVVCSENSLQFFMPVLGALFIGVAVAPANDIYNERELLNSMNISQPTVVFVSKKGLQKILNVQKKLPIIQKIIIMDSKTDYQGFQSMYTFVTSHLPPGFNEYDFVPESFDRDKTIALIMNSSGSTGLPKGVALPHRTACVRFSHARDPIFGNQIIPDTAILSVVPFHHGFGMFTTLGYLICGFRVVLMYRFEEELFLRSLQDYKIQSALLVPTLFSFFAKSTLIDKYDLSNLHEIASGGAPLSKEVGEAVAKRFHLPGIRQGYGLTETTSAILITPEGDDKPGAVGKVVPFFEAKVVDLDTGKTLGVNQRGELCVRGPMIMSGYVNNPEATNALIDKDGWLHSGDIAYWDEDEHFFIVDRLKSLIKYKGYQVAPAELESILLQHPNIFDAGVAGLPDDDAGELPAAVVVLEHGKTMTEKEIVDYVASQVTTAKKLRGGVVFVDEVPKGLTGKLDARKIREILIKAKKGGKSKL
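Material: luciferase plus luciferin reagent, cell-free. Medium: PBS buffer for ATP. Also added: ATP substrate, dispensed from a 10.24 µM working solution in PBS. Doses: test compounds dosed from 2 mM stocks in 100% DMSO. Incubation: 10 min post-reagent at room temperature. Technique: light output (luminescence). Read-out basis: luminescence gain marking luciferase activators.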
FLuc inhib CS = firefly luciferase enzyme inhibitors, primary screen, artefact control for luciferase-based inhibitor screens, biochemical, luminescence, ATPLite. Luciferin 4-monooxygenase (Photinus pyralis), P08659. 10 min. inhibition, % at 10 µM. hit rate 1.5% among 200,000. AID 1006, 2008;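 active = inhibition above about 50% when tested at 10 µM, limit read from the data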
PPC-1+TRAIL kill = compounds killing PPC-1 cancer cells with TRAIL present, primary screen, TRAIL potentiator project, ATPLite luminescence, uHTS. PPC-1 cells + TRAIL, ATPLite viability luminescence. cell killing (% activity), % at 4 µM or 5 µM. hit rate 0.41% among 220,000;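 active = cell killing above 50% in the first pass at 4 µM, then a duplicate retest at 5 µM averaging 50% or more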
C8 TRAIL sens = viability loss with TRAIL in NB7+C8 cells, primary screen, TRAIL sensitizer project, cell-based, ATPlite luminescence; inhibition (viability loss, TRAIL sensitization), % at 10 µM; hit rate 1% among 360,000; AID 624354, 2012;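 active = compounds causing at least 50% loss of cell viability in the single-dose screen, relative to plate controls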
A number is an active result; 0 = inactive; - = no result given. Hits are enriched below; roughly 1.6% of the tested compounds scored in any of these assays.

SMILES	FLuc act counter	FLuc inhib CS	PPC-1+TRAIL kill	C8 TRAIL sens
Cc1ccc(Nc2nc(N)nc(CN3CCN(c4ccccc4)CC3)n2)cc1Cl	0	0	0	0
c1ccc(CSc2nc3ccccc3[nH]2)cc1	-	-	0	0
O=c1/c(=C\c2cccnc2)sc2nc3ccccc3n12	0	58	0	0
O=C(NCCCc1ccccc1)c1cccc(Br)c1	-	-	-	0
CCC(=O)OCC(=O)N=c1sccn1Cc1ccccc1Cl	-	-	-	0
Clc1ccc(Cn2ncc3c(N4CCN(c5ccccc5)CC4)ncnc32)cc1	-	-	-	73.5
S=C1Nc2ccccc2CS1	-	-	-	0
c1ccc(CNc2cncnc2)cc1	-	-	-	0
CCc1ccc2oc(-c3cc(N)cc(C)c3O)nc2c1	0	61.9	0	0
Cc1ccc(NC(=O)Cn2c(O)c(N=NC(=O)c3cc4ccccc4cc3O)c3ccccc32)cc1	0	0	0	69.5
CCC(C)c1ccc(NC(=O)Nc2cccnc2)cc1 (centres undefined)	-	-	-	49
CC(C)c1ccc(/C=C/C2=NNC(=O)CC2)cc1	0	0	0	0
O=C1C(C2=C(O)c3ccccc3C2=O)=Nc2ccccc21	0	0	0	89
Cc1ccc(C(=O)N2[C@@H]3CN(C)C(=O)[C@@]2(Cc2ccccc2)[C@H]2C(=O)N(Cc4ccccc4)C(=O)[C@@H]32)cc1	-	-	-	0
O=C(Nc1nc2ccccc2c2nc3ccccc3n12)c1ccc(F)cc1	0	0	0	-
O=[N+]([O-])c1ccc(CSc2nc3ccccc3[nH]2)cc1	0	65	0	0
COc1ccc2nc(N3C(=O)CNC3=S)sc2c1	-	-	0	49.8
O=C(N=Nc1c(O)n(Cc2ccccc2)c2ccccc12)c1ccc(O)cc1	0	50.7	0	0
O=C(/C=C/c1cccs1)Nc1cccc(NC(=O)/C=C/c2cccs2)n1	0	60.5	0	73.1
CCCN(CCC)C(=O)C(CCC(=O)O)NC(=O)c1ccccc1 (centres undefined)	0	0	0	0
COc1cccc(C(=O)Nc2ccc(C3CC3(Cl)Cl)cc2)c1 (centres undefined)	0	57.9	0	49.3
COc1ccc(C/C(N)=N/OC(=O)c2ccc(Cl)cc2)cc1	0	0	0	0
COc1ccc(N/C=C/C(=O)c2ccc(OC)c(OC)c2)cc1	-	-	0	0
CN(C)CCCN(C(=O)c1ccc(S(=O)(=O)N2CCc3ccccc3C2)cc1)c1nc2c(F)cccc2s1	-	-	-	0
Cc1ccc(C)c(-c2nc3cc(N)ccc3o2)c1	0	0	0	0
SMILES	FLuc act counter	FLuc inhib CS	PPC-1+TRAIL kill	C8 TRAIL sens
Fc1ccc(CSc2nc3ncccc3[nH]2)cc1	0	0	0	0
CC(=O)c1ccc(NC(=O)Nc2cccnc2)cc1	-	-	-	52
CN(C)S(=O)(=O)c1cccc(COc2ncnc3c(Cl)cc(Cl)cc23)c1	-	-	-	0
CSc1ccc(/C=N/NC(=O)c2cc(O)cc(O)c2)cc1	0	73.5	0	0
COC(=O)c1ccc(NC(=O)CCCN2C(=O)NC(C)(C)C2=O)cc1	-	-	-	0
Cc1cccc(CS(=O)(=O)c2ncc(Cl)c(C(=O)NCc3ccccc3)n2)c1	-	-	-	0
CCn1c(C)nc2cc(NC(=O)Nc3cccc(C(C)=O)c3)ccc21	-	-	-	55.7
O=C(/C=C/c1ccco1)Nc1ccc(C(=O)N2CCOCC2)cc1	0	0	0	0
Cc1ccc2oc(-c3ccccc3)nc2c1	0	76	0	0
CCC(=O)Nc1cccc(-c2ccc(N3CCCCC3)nn2)c1	-	-	-	83
O=C(NC1=NCCS1)c1ccc(Cl)cc1	-	-	-	0
Cc1ccc(NC(=O)c2ccc3nc[nH]c3c2)c(O)c1	0	50	0	0
Oc1ccccc1-c1cc(-c2ccccc2)no1	0	50.8	0	44.6
CCOC(=O)N1C/C(=C\c2ccccc2)C(=O)/C(=C/c2ccccc2)C1	-	-	0	0
COc1ccc(NC(=O)C2=Cc3ccccc3OC2)cc1	0	52	0	0
O=C(O)c1ccccc1CC(CCc1ccccc1)C(=O)O (centres undefined)	-	-	-	0
CC(=O)c1ccc(-c2nc3ccccc3n2C)o1	0	0	0	0
CCCCOc1ccc(C)cc1CN(CCO)CCO	0	0	0	0
O=C(c1cc(-c2ccc(F)cc2)on1)N1CCCC1	0	64	0	0
CN=c1scc(-c2ccc([N+](=O)[O-])cc2)n1/N=C/c1ccco1	0	0	0	0
O=C1C(F)=CC(COC(c2ccccc2)(c2ccccc2)c2ccccc2)OC1n1cc(F)c(=O)[nH]c1=O (centres undefined)	-	-	-	89.0
COCCn1c(C)cc(C(=O)COC(=O)c2ccc(Br)o2)c1C	0	80	0	0
O=C(N/N=C/c1cccs1)c1n[nH]c2c1CCC2	0	70	0	0
Cc1ccc(C2(C)NC(=O)N(CC(=O)NCCN3C(=O)S/C(=C\c4cccnc4)C3=O)C2=O)cc1 (centres undefined)	-	-	-	0
Oc1ccc(-c2csc(Nc3ncccn3)n2)cc1	0	56	0	0
SMILES	FLuc act counter	FLuc inhib CS	PPC-1+TRAIL kill	C8 TRAIL sens
Cc1coc2c1C(=O)C(=O)c1c-2ccc2c(C)cccc12	-	-	0	53.6
CC(=O)NC(Nc1c(C)n(C)n(-c2ccccc2)c1=O)C(Cl)(Cl)Cl (centres undefined)	0	0	0	0
NS(=O)(=O)c1ccc(NC(=O)c2ccc3c(c2)CCCC3)cc1	-	-	-	0
N/C(=N\OC(=O)c1cccc(F)c1)c1ccccn1	-	-	-	56
CC1=NN(C(=O)Cn2nc([N+](=O)[O-])c(Br)c2C)C(O)(C(F)(F)F)C1 (centres undefined)	0	0	0	0
Nc1nccc(-c2cc(-c3ccc(Cl)cc3Cl)no2)n1	-	-	0	69
c1ccc(-c2cnc(-c3ccccc3)nc2)cc1	0	66	0	75
O=Nc1ccc(NOC(=O)c2ccccc2)cc1	0	90	0	0
CC1CCCN(C(=O)COC(=O)C2=COCCO2)C1 (centres undefined)	-	-	-	0
Cc1nc(-c2ccc(C(=O)Nc3cccc(F)c3)cc2)cs1	-	-	-	77
O=C(NCCc1cccs1)c1ccc(Cl)cc1	-	-	0	0
CCOC(=O)c1cc2c(C)n(-c3ccc(C)cc3)c(C)c2ccc1=O	0	84	0	59
COc1cccc(CNc2ccc(Br)cn2)c1O	0	62	0	0
NC(=O)c1ccsc1NC(=O)c1cccs1	-	-	-	0
CCC(C)(C)C1CCc2c(sc(NC(=O)c3ccccc3C(=O)O)c2C#N)C1 (centres undefined)	-	-	0	0
COc1ccccc1-c1noc(-c2ccncc2)n1	0	0	0	0
O=C(OCc1ccccc1)c1ccc(NCc2cc(O)ccc2O)cc1	-	-	-	89.8
O=C(O)/C=C/c1ccc(-n2ccnc2)cc1	-	-	0	0
C(=N\N=C\c1cccs1)/c1cccs1	0	83	0	0
